From ChEMBL document CHEMBL1138289, “Synthesis and biological evaluation of fluorescent leishmanicidal analogues of hexadecylphosphocholine (miltefosine) as probes of antiparasite mechanisms” (J Med Chem, 2007)

How the values were obtained:
Leishmania donovani [1] = assay: Antileishmanial activity against miltefosine-sensitive Leishmania donovani MHOM/ET/67/L82 promastigotes by MTT assay; assay type: functional; conditions: read-out: LD50 (the source's name)
Outline: (§1)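 Promastigotes from late exponential phase, washed twice, seeded at 2 × 10^6 parasites mL-1 in RPMI with 10% heat-inactivated FCS and 2 mM glutamine, exposed to compound 72 h at 26 °C. Washed in Hanks+Glc, MTT 0.5 mg mL-1 for 2 h at 26 °C, formazan dissolved in 10% SDS overnight at 37 °C, A595. Triplicates, two or more experiments; LD50 with SE.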

Leishmania donovani [2] = assay: Antileishmanial activity against miltefosine-resistant Leishmania donovani MHOM/ET/67/L82R40 promastigotes by MTT assay; assay type: functional; conditions: read-out: LD50 (the source's name); outline: as §1
Leishmania pifanoi = assay: Antileishmanial activity against miltefosine-sensitive Leishmania pifanoi MHOM/VE/60/Ltrod amastigotes by MTT assay; assay type: functional; conditions: read-out: LD50 (the source's name)
Outline: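 Axenic amastigotes from late exponential phase, washed twice, seeded at 2 × 10^6 parasites mL-1 in growth medium with compound for 120 h at 32 °C. Then washed in Hanks+Glc, given 0.5 mg mL-1 MTT for 2 h at 32 °C, SDS 10% overnight at 37 °C, absorbance 595 nm. Triplicates, repeated at least twice; LD50 (50% proliferation inhibition) with SE.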

Leishmania donovani [3] = assay: Drug level per mg of protein in miltefosine-sensitive Leishmania donovani promastigotes at 15 uM after 2 hrs; assay type: ADME, organism-based; conditions: in vivo
Outline: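 Late-exponential L. donovani promastigotes (MHOM/ET/67/L82) washed twice in Hanks+Glc, resuspended at 1.5 × 10^7 parasites mL-1 in the same medium with the analogue, incubated 2 h at 26 °C to reach steady intracellular accumulation. Analogue extracted and quantified by HPLC against calibration plots; expressed per mg protein.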

Leishmania donovani [4] = assay: Intracellular drug concentration in miltefosine-sensitive Leishmania donovani promastigotes at 7.5 uM after 2 hrs; conditions: in vivo

C[N+](C)(C)CCOP(=O)([O-])OCCCCC/C=C/C=C/C=C/C=C/c1ccccc1
LC50 (Leishmania donovani [1]): 28.6 µM | LC50 (Leishmania donovani [2]): > 60 µM | LC50 (Leishmania pifanoi): 26 µM

C[N+](C)(C)CCOP(=O)([O-])OCCCCCC#C/C=C/C=C/C=C/c1ccccc1
Drug uptake (Leishmania donovani [3]): 7.6 nmol/mg | LC50 (Leishmania donovani [1]): 29.6 µM | LC50 (Leishmania donovani [2]): > 60 µM | LC50 (Leishmania pifanoi): 26.5 µM | Intracellular concentration (Leishmania donovani [4]): 0.7 mM

OCCCCCC#C/C=C/C=C/C=C/c1ccccc1
LC50 (Leishmania donovani [1]): > 150 µM | LC50 (Leishmania donovani [2]): > 150 µM | LC50 (Leishmania pifanoi): > 150 µM

COC(COCCCCCCC/C=C/C=C/C=C/C=C/c1ccccc1)COP(=O)([O-])OCC[N+](C)(C)C (racemic)
LC50 (Leishmania donovani [1]): 9 µM | LC50 (Leishmania donovani [2]): > 60 µM | LC50 (Leishmania pifanoi): 22.5 µM

CCCCCCCCCCCCCCCCOP(=O)([O-])OCC[N+](C)(C)C [MILTEFOSINE]
LC50 (Leishmania donovani [1]): 12.5 µM | LC50 (Leishmania donovani [2]): > 60 µM | LC50 (Leishmania pifanoi): 26.3 µM
